# Hits are enriched below; roughly 2.5% of the tested compounds scored in any of these assays.
# SENP1 inh = inhibitors of human SENP1 SUMO protease catalytic domain; recombinant SENP1 catalytic domain, CyPet-SUMO1-YPet FRET cleavage; Q9P0U3; inhibition, % at 10 µM; AID 624204; 0.21% of 360,000 active;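 active = inhibition at least 30% at 10 µM, raw YFP signal under a set limit, fluorescence ratio 0.5 to 1.5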
#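 Material: hSENP1 catalytic domain, recombinant; medium: Tris pH 8 with BME, BSA, NP40 and catalase; compound: single concentration of 10 µM compound, 0.5% DMSO final; technique: FRET read of cyan and yellow fluorescence; timing: 50 min enzyme reaction, room temperature, light-protected; reagent: SFCypet-SUMO1-SFYpet substrate at 25 nM; control set: no-enzyme low, enzyme-DMSO high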
# SENP7 block = inhibitors of human SENP7 protease; inhibition, % at 5 µM; 1.5% of 330,000 active; recombinant SENP7, Z-RLRGG-aminoluciferin luminescence, 40 min; AID 434973; Q9BQF6;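 active = inhibition above about 50% at the single test dose, limit read from the data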
# SENP8 block-1 = blocks the human protease SENP8 | 1.2% of 330,000 active | purified SENP8, Z-RLRGG-aminoluciferin cleavage, luminescence | inhibition, % at 10 µM | Q96LD8; in the data active = inhibition above about 50%
# Target sequence (Q96LD8 whole entry, looked up): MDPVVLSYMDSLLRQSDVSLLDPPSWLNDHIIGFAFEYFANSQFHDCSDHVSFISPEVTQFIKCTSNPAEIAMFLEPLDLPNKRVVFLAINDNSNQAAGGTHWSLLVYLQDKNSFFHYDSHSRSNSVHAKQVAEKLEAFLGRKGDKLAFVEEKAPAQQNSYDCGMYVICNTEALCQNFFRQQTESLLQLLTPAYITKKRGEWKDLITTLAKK
# SENP6 block = blocks the human protease SENP6. Q9GZR1. Recombinant SENP6 catalytic domain, aminoluciferin luminescence. inhibition, % at 10 µM. 1.8% of 330,000 active. AID 2599;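 active = inhibition above about 50% at the single tested dose, limit read from the data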
# SENP8 block-2 = SENP8 (human) protease inhibition. inhibition, % at 20 µM. recombinant SENP8, Nedd8 substrate fluorescence. 0.64% of 360,000 active. Q96LD8; in the data active = inhibition mostly above about 40%, no sharp cut-off; inactive = mostly below about 27%
# SENP8 confirm = human SENP8 inhibition, confirmed; 40% of 6,200 active; AID 488912; shares compounds with SENP7 block; inhibition, % at 12.5 µM; Recombinant SENP8, Z-RLRGG-aminoluciferin luminescence, 60 min;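 active = mean inhibition across replicates above about 50%, limit read from the data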
# SENP6 confirm = confirmation of human SENP6 protease inhibitors; shares compounds with SENP7 block; recombinant SENP6, Z-RLRGG-aminoluciferin luminescence; inhibition, % at 12.5 µM; 58% of 6,200 active
# SENP7 confirm = confirmation of human SENP7 protease inhibitors; inhibition, % at 12.5 µM; 69% of 6,200 active; recombinant SENP7, Z-RLRGG-aminoluciferin luminescence, 40 min; shares compounds with SENP7 block
# Casp3 select = selectivity test for SENP inhibitors: human caspase-3 inhibition | shares compounds with SENP7 block | purified caspase-3, Z-DEVD-aminoluciferin luminescence, 60 min | inhibition, % at 12.5 µM | 60% of 6,200 active | AID 488918;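 active = mean inhibition above about 50%, limit read from the data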
# Target sequence (P42574 28-227 limits assumed): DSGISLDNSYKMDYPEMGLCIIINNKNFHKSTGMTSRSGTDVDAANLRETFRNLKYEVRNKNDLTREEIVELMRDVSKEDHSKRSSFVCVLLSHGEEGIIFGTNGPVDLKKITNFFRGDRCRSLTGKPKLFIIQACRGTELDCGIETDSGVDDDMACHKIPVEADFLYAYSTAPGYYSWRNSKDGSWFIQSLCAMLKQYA
# SENP luc ctr = counter-screen for SENP inhibitors: luminescence interference; shares compounds with SENP7 block; Pre-incubated SENP8/Z-RLRGG-aminoluciferin, luciferase luminescence interference; inhibition, % at 12.5 µM; 39% of 6,200 active;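 active = mean inhibition above about 50% when retested at one dose, limit read from the data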
# Numbers stand for hits; i = inactive; nt = not tested or not shown.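 Rule for the calls, unless noted: active = mean inhibition above about 50% in the one-dose retest (limit read from the data); inactive = the rest.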
SMILES,SENP1 inh,SENP7 block,SENP8 block-1,SENP6 block,SENP8 block-2,SENP8 confirm,SENP6 confirm,SENP7 confirm,Casp3 select,SENP luc ctr
CCc1ccc(C(=O)/C=C2\Sc3ccccc3NC2=O)cc1,i,i,i,70.0,i,69.0,68.0,87.8,61.1,i
O=C(O)CCN1C(=O)/C(=C/c2ccc(-c3nc4ccccc4s3)o2)SC1=S,i,i,i,i,i,nt,nt,nt,nt,nt
CS(=O)(=O)N1CCN(c2ccc(NC(=O)c3ccc([N+](=O)[O-])o3)cc2)CC1,i,nt,nt,nt,i,nt,nt,nt,nt,nt
O=S(=O)(NC(=NCCc1ccc(Cl)cc1)c1ccccc1Cl)c1cccs1,i,i,i,i,i,nt,nt,nt,nt,nt
COC(=O)C1(C(=O)OC)C(C(=O)c2ccccc2)C1c1ccccc1 (stereo unspecified),i,nt,nt,nt,i,nt,nt,nt,nt,nt
COC(=O)N(C)C[C@H]1OCc2cn(nn2)CCCC(=O)N([C@@H](C)CO)C[C@@H]1C,i,nt,nt,nt,i,nt,nt,nt,nt,nt
COc1ccc(/C=C/C(=O)Nc2cccnc2Cl)cc1,i,92,89,89,i,i,92,101,95,62
Cc1cc(/C(N)=N/OC(=O)c2ccccc2Cl)no1,i,88.0,76.9,81.2,i,84.8,83.6,97.3,93.3,85.5
CCCCN1CCN=C1N(C)C,i,i,i,i,i,nt,nt,nt,nt,nt
O=C(NCc1nnc2c(C(F)(F)F)cc(Cl)cn12)c1cccs1,i,i,i,i,i,nt,nt,nt,nt,nt
O=C(/C=C/Nc1ccccc1)c1ccc(Cl)cc1Cl,i,87,83,i,i,89,92,98,82,64
CCOCCCNC(=O)C(c1ccc(OC)cc1)N(Cc1cccs1)C(=O)c1ccccc1O (stereo unspecified),i,i,i,i,i,nt,nt,nt,nt,nt
Cc1ccc(S(=O)(=O)N(C)C)cc1-n1c(SCC(=O)Nc2ccccc2)nc2ccccc2c1=O,i,i,i,50,i,i,i,i,i,i
O=C(/C=C/Nc1ccc(Nc2ccccc2)cc1)c1cccs1,i,nt,nt,nt,i,nt,nt,nt,nt,nt
Cc1c(-c2ccc(Br)cc2)nc2ccccn12,i,89.9,87.9,95.6,i,i,88.5,99.6,88.0,88.6
O=C(Nc1ccc(F)c(Cl)c1)c1ccc2c(c1)OCO2,i,76,81,88,i,i,90,100,84,i
O=c1oc2ccccc2cc1-c1nnc(-c2cccc(Br)c2)o1,i,i,i,i,i,nt,nt,nt,nt,nt
CN(C)C(CNc1ccc(S(C)(=O)=O)cc1[N+](=O)[O-])c1ccccc1 (stereo unspecified),i,i,i,65,i,i,i,i,i,i
Nc1nc2c(Cl)ccc(Cl)c2s1,i,i,i,i,i,nt,nt,nt,nt,nt
CC1=CC(=C2C(=O)c3ccccc3C2=O)C=C(C)O1,i,i,i,i,i,nt,nt,nt,nt,nt
O=C(CSc1n[nH]c(=O)n1C1CC1)Nc1ccc(Cl)c(Cl)c1,i,i,i,i,i,nt,nt,nt,nt,nt
COc1cccc(NC(=O)Nc2ccc3nsnc3c2)c1,i,i,i,50,i,57,52,77,i,54
CCN1C=CC(=C2C(=O)c3ccccc3C2=O)C=C1,i,86,76,88,i,i,86,100,96,89
O=C(O)Cc1ccc2sc(-c3ccccc3)nc2c1,i,91,93,99,i,96,97,101,97,96
N=c1cc(C2(O)CCCCC2)n2c(nc3ccccc32)s1,i,58,i,62,i,i,i,80,62,54
Cc1nnc(Sc2cc(NCCO)c([N+](=O)[O-])c3nonc23)s1,i,nt,nt,nt,i,nt,nt,nt,nt,nt
O=C(Nc1cccc2nsnc12)c1ccc2c(c1)OCCO2,i,i,66,77,i,i,83,98,88,i
Oc1cccc(-c2nc3ccccc3s2)c1,i,95,92,96,i,i,95,102,87,95

# Source: PubChem BioAssay (Sanford-Burnham Center for Chemical Genomics)
